25 compounds from ChEMBL document CHEMBL1157793, “Synthesis and antitumor activity of 1,5-disubstituted 1,2,4-triazoles as cis-restricted combretastatin analogues” (J Med Chem, 2010) can be followed below.

One test concerns MCF7. Description: Antiproliferative activity against human MCF7 cells after 72 hrs by MTT assay. Type of test: functional, cell-based. The following applies: MCF7, 72 h. (Tetrazolium assays rely on reduction of a dye to a coloured formazan, in cell work by metabolically active cells.)
In another test the test system is Jurkat. Nature of the test: Antiproliferative activity against human Jurkat cells after 72 hrs by MTT assay. The test is classed as functional, cell-based. Put shortly:
(§1)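 Cells seeded at 8×10^3 per well (Jurkat, HL-60, K562 in RPMI-1640; MCF7, A549, HeLa in DMEM; all with 10% FBS, penicillin/streptomycin), incubated 18 h at 37 °C, 5% CO2, then exposed to compound at varying concentrations in complete medium for 72 h.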

For the next test, the system named is K562. Nature of the test: Antiproliferative activity against human K562 cells after 72 hrs by MTT assay. Type of test: functional, cell-based. The following applies: K562, 72 h. In short, it runs like this:
as §1

Another test concerns A549. Description: Antiproliferative activity against human A549 cells after 72 hrs by MTT assay. Type of test: functional, cell-based. The following applies: A549, 72 h.
The test system of another test is HeLa. Description: Antiproliferative activity against human HeLa cells after 72 hrs by MTT assay. Type of test: functional, cell-based.
The next test relates to HL-60. Description: Antiproliferative activity against human HL60 cells after 72 hrs by MTT assay. Type of test: functional, cell-based. The following applies: HL-60, 72 h.
The species entered for another test is Bos taurus. Nature of the test: Displacement of [3H]colchicine from bovine tubulin at 1 uM. In short, it runs like this:
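[3H]Colchicine binding inhibition measured with reaction mixtures of 1 µM tubulin, 5 µM [3H]colchicine and 1 µM test compound.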

Test [1] is described as follows: Inhibition of bovine brain tubulin polymerization after 20 mins by turbidimetry. On the set-up: species or system Bos taurus. Put shortly: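 Bovine brain tubulin (10 µM) preincubated with varying compound concentrations in glutamate buffer at 30 °C, chilled to 0 °C, 0.4 mM GTP added, then warmed to 30 °C in spectrophotometer; assembly followed by turbidity at 350 nm.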

As to `COc1ccccc1-c1ncnn1-c1cc(OC)c(OC)c(OC)c1`, the IC50 in the test on MCF7, in the test on Jurkat, in the test with K562, in the test on A549, with HeLa and with HL-60 was more than 10 µM throughout.

Regarding `COc1cc(-n2ncnc2-c2ccc(OC(C)C)cc2)cc(OC)c1OC`, the Activity in the test listed under Bos taurus stood at 37%. Further, the IC50 (commonly the concentration that gives 50% inhibition) is 0.61 µM in the test on MCF7; 5.1 µM in test [1]; 0.65 µM in the test with Jurkat; 0.8 µM in the test on K562; more than 10 µM with A549; 0.6 µM with HeLa. For the same compound, half-maximal inhibition in the test on HL-60 (IC50) required 0.7 µM.

Take `COc1ccc(/C=C\c2cc(OC)c(OC)c(OC)c2)cc1O` [COMBRETASTATIN A4]: in the test listed under Bos taurus, the Activity is 87%. Further, the concentration for half-maximal inhibition (IC50) in the test on Jurkat and in the test on K562 was 0.005 µM in each case.

Regarding `COc1cc(-n2ncnc2-c2cccc(F)c2)cc(OC)c1OC`, the IC50 with MCF7, with Jurkat, with K562, in the test on A549, in the test with HeLa and with HL-60 was more than 10 µM in each case.

As to `COc1cc(-n2ncnc2-c2ccc(Cl)cc2)cc(OC)c1OC`, the IC50 with MCF7, with Jurkat, in the test on K562, in the test on A549, in the test on HeLa and in the test on HL-60 was more than 10 µM each time.

Take `CCOc1ccccc1-c1ncnn1-c1cc(OC)c(OC)c(OC)c1`: the IC50 in the test on MCF7, in the test with Jurkat, in the test with K562, in the test on A549, with HeLa and in the test on HL-60 was more than 10 µM throughout.

For `COc1cc(-c2ncnn2-c2cccc([N+](=O)[O-])c2)cc(OC)c1OC`, the IC50 in the test on MCF7, in the test on Jurkat, in the test with K562, in the test on A549, in the test on HeLa and in the test with HL-60 was more than 10 µM in each case.

For the compound `COc1cc(-n2ncnc2-c2ccccc2)cc(OC)c1OC`, the IC50 with MCF7, in the test on Jurkat, with K562, in the test on A549, in the test with HeLa and in the test with HL-60 was more than 10 µM throughout.

As to `COc1cc(-c2ncnn2-c2ccc(Cl)cc2)cc(OC)c1OC`, the IC50 with MCF7, in the test with Jurkat, in the test on K562, in the test with A549, in the test on HeLa and in the test with HL-60 was more than 10 µM throughout.

For the compound `COc1cc(-c2ncnn2-c2cccc(F)c2)cc(OC)c1OC`, the IC50 in the test with MCF7, in the test with Jurkat, in the test with K562, in the test with A549, in the test on HeLa and in the test on HL-60 was more than 10 µM throughout.

With `COc1cc(-n2ncnc2-c2cccc([N+](=O)[O-])c2)cc(OC)c1OC`, the IC50 in the test with MCF7, in the test on Jurkat, with K562, in the test with A549, with HeLa and with HL-60 was more than 10 µM in each case.

As to `COc1cc(-c2ncnn2-c2ccccc2)cc(OC)c1OC`, the IC50 with MCF7, with Jurkat, in the test on K562, with A549, with HeLa and with HL-60 was more than 10 µM each time.

Take `COc1cc(-n2ncnc2-c2ccc(Cl)c(Cl)c2)cc(OC)c1OC`: the IC50 in the test on MCF7, with Jurkat, with K562, in the test with A549, in the test with HeLa and in the test with HL-60 was more than 10 µM each time.

As to `COc1cc(-c2ncnn2-c2cccc(N)c2)cc(OC)c1OC`, the IC50 in the test with MCF7, with Jurkat, with K562, in the test with A549, with HeLa and in the test with HL-60 was more than 10 µM in each case.

On to `COc1cc(-c2ncnn2-c2ccc([N+](=O)[O-])cc2)cc(OC)c1OC`, for which the IC50 in the test on MCF7, with Jurkat, in the test with K562, with A549, with HeLa and with HL-60 was more than 10 µM each time.

In the case of `COc1cc(-n2ncnc2-c2ccc(F)cc2)cc(OC)c1OC`, the IC50 in the test with MCF7, with Jurkat, in the test on K562, with A549, in the test with HeLa and in the test on HL-60 was more than 10 µM each time.

Take `COc1cc(-c2ncnn2-c2ccc(Cl)c(Cl)c2)cc(OC)c1OC`: the IC50 with MCF7, with Jurkat, in the test with K562, in the test with A549, in the test on HeLa and with HL-60 was more than 10 µM in each case.

As for `CCOc1cccc(-c2ncnn2-c2cc(OC)c(OC)c(OC)c2)c1`, the IC50 with MCF7, in the test with Jurkat, in the test with K562, in the test on A549, in the test with HeLa and in the test with HL-60 was more than 10 µM each time.

Turning to `COc1cc(-c2ncnn2-c2ccc(N)cc2)cc(OC)c1OC`, the IC50 in the test with MCF7, with Jurkat, in the test on K562, in the test on A549, with HeLa and in the test on HL-60 was more than 10 µM each time.

With `COc1cc(-c2ncnn2-c2ccc(F)cc2)cc(OC)c1OC`, the IC50 with MCF7, with Jurkat, with K562, in the test with A549, in the test on HeLa and in the test on HL-60 was more than 10 µM throughout.

With `COc1ccc(-n2ncnc2-c2cc(OC)c(OC)c(OC)c2)cc1`, the IC50 with MCF7 was 7.4 µM; in test [1], 16 µM; in the test with Jurkat it was 0.093 µM; with K562 it was 3.6 µM; in the test with A549, more than 10 µM; in the test with HeLa it was more than 10 µM. For the same compound, the IC50 in the test on HL-60 was determined as 6.2 µM.

For `COc1cc(-c2ncnn2-c2ccc(Cl)cc2Cl)cc(OC)c1OC`, the IC50 in the test with MCF7, in the test with Jurkat, in the test on K562, with A549, in the test with HeLa and in the test with HL-60 was more than 10 µM throughout.

As for `COc1cc(-n2ncnc2-c2ccc(OC(F)(F)F)cc2)cc(OC)c1OC`, the IC50 in the test on MCF7, in the test on Jurkat, in the test with K562, in the test with A549, in the test with HeLa and with HL-60 was more than 10 µM throughout.

`COc1cccc(-c2ncnn2-c2cc(OC)c(OC)c(OC)c2)c1`: the IC50 in the test on MCF7, with Jurkat, with K562, in the test with A549, in the test on HeLa and in the test on HL-60 was more than 10 µM throughout.

Consider `COc1cc(-n2ncnc2-c2cccc(Cl)c2)cc(OC)c1OC`, for which the IC50 in the test with MCF7, in the test with Jurkat, in the test with K562, with A549, in the test with HeLa and with HL-60 was more than 10 µM in each case.
